Assay [1] in a line: nonspecific flux increase, KCNQ1-free cells – parental CHO cells, counter-screen for KCNQ1 potentiator project (AID 493006). Conditions: parental CHO-K1 cells, FluxOR thallium flux, at 10 µM; hits give high values. A digest of the protocol:
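Test system: parental CHO-K1 cells, FluxOR dye-loaded / Probe or stimulus: potassium plus thallium depolarizing stimulus, 5x stock 12.5 mM K2SO4, Tl2SO4 / Timing: overnight 37 °C plating, 90 min dye, 20 min dark compound / Measured by: kinetic thallium-flux fluorescence / Read-out: max-minus-min fluorescence over baseline, percent of buffer-to-R-L3 span / Benchmarks: buffer and R-L3 controls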
(In general: A counterscreen serves to expose hits that act by an unwanted route or on another target.)

For assay [2], the target named is Potassium voltage-gated channel subfamily KQT member 1 (Homo sapiens) (UniProt P51787). Description: enhancement of KCNQ1 channel thallium flux – FluxOR thallium flux, CHO cells, duplicates, confirmation (AID 493007;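 active = potentiation averaged over duplicate wells exceeding buffer-only control mean by more than 3 SD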;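 for outcome: cells depolarized by a potassium plus thallium sulfate stimulus after compound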;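 for potentiation: 0% = buffer-only wells and 100% = R-L3 activator control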). The note with it: KCNQ1 cell line, FluxOR thallium flux fluorescence, at 10 µM; hits give high values, % of reference activator effect, buffer zero. A digest of the protocol: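 Assay system: CHO cells carrying KCNQ1 | Controls: Buffer and R-L3 controls | Schedule: FluxOR dye loading 90 min, compound exposure 20 min, room temperature | Read-out: Baseline-normalized fluorescence change, percent of buffer-to-R-L3 range | Replicates: Each compound tested in duplicate | Technique: Kinetic thallium influx fluorescence with FluxOR dye, 10 s baseline, 110 s post-stimulus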
Chain of Potassium voltage-gated channel subfamily KQT member 1 (Homo sapiens) (P51787 whole entry, looked up): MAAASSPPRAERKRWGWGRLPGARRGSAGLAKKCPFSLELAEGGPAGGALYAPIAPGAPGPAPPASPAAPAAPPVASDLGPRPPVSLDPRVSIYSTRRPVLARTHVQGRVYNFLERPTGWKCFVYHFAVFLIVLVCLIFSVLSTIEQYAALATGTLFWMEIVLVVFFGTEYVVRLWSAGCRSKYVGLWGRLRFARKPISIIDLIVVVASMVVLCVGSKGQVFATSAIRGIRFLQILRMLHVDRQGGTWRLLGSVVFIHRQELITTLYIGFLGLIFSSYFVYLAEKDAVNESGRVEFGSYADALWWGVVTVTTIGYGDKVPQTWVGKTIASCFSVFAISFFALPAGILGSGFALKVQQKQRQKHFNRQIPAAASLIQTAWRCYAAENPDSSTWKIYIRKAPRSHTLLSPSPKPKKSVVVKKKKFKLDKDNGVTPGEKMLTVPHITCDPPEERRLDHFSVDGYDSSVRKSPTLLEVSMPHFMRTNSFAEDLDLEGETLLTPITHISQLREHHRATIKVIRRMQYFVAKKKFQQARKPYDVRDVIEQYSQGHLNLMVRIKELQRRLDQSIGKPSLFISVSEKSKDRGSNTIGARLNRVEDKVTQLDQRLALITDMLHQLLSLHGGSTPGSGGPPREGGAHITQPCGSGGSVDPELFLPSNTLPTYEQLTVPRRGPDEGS

The target of assay [3] is Potassium voltage-gated channel subfamily KQT member 2 (Rattus norvegicus) (UniProt O88943). As to the kind of experiment: KCNQ2 thallium flux enhancement – KCNQ2-CHO-K1 cells, selectivity assay for KCNQ1 potentiator project (AID 493009;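 active = mean duplicate potentiation above the buffer control mean plus 5 SD of buffer wells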;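 note: assay conditions were tuned for KCNQ1 rather than KCNQ2 modulators; signal is max minus min fluorescence divided by baseline after thallium stimulus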). Conditions: FluxOR thallium flux fluorescence, at 10 µM; hits give high values, scaled: buffer 0, activator control 100.
Chain of Potassium voltage-gated channel subfamily KQT member 2 (Rattus norvegicus) (O88943 whole entry, looked up): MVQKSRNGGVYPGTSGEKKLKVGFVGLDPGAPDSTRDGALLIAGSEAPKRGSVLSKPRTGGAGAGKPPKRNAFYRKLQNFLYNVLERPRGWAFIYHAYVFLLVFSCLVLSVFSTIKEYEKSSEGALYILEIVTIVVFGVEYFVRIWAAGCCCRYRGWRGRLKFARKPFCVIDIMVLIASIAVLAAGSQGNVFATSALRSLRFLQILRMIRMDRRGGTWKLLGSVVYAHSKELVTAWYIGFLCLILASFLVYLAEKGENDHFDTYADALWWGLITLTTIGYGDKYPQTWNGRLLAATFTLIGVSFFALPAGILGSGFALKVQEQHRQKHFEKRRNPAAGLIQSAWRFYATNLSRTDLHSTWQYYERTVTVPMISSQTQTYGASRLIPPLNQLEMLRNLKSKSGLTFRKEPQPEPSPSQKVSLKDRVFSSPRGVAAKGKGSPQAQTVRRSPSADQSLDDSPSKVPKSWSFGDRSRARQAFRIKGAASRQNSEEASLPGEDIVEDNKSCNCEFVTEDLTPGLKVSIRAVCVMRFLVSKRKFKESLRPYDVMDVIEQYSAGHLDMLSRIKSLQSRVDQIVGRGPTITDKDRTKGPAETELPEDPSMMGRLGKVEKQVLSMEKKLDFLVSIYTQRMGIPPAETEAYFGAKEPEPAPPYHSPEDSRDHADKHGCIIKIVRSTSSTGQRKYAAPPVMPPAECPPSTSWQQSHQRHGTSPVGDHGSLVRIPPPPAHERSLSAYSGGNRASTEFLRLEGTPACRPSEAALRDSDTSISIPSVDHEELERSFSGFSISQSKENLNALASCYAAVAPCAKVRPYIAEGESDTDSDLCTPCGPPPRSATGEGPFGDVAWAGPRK
Assay [4] addresses Potassium voltage-gated channel subfamily KQT member 1 (Homo sapiens) (UniProt P51787). Description: KCNQ1 activators by electrophysiology – IonWorks patch clamp, KCNQ1-CHO cells, orthogonal assay for KCNQ1 potentiator project, confirmation (AID 493184;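 active = current rise at least 3 SD above the untreated control mean in each of two repeat wells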). The note with it: automated patch clamp current, at 10 µM; hits give high values. The method in brief: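 Material: KCNQ1-expressing CHO cells; doses: 10 µM final, single point; probe or stimulus: voltage step from -90 mV holding to +40 mV, 2,000 ms; signal: automated voltage clamp, amphotericin B perforated patch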
(In general: The patch-clamp technique gives a direct electrical read-out from membranes.)

The structures appear in SMILES notation. Active and inactive are the calls of the source.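 Rule for the calls, unless noted: active = duplicate-averaged activation above buffer control mean plus 5 SD of those controls; inactive = the rest.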

From PubChem BioAssay come the findings set out here.

Take `CCOc1ccc(N2CC(C(=O)Nc3cc(Cl)ccc3-n3cncn3)CC2=O)cc1` (stereo not given): the result in assay [1], in assay [2], in assay [3] and in assay [4] was inactive.
Take `COc1cc(OC)cc(C(=O)NNC(=O)C(=O)Nc2cc(OC)c(Cl)cc2OC)c1`: the activation in assay [1] was 202% (active). In addition, the potentiation in assay [2] is 64% (active); in assay [3], 213% (active). Moreover, the outcome in assay [4] was inactive.
Take `CC(C)c1ccc(NC(=O)C2CC(=O)N=C(N)S2)cc1` (stereo not given): in assay [1], the activation is 164% (active). The potentiation is 41.5% (active) in assay [2] and 227% (active) in assay [3]. Besides, the result in assay [4] was inactive.
Consider `Cc1cc(S(=O)(=O)N2CCOCC2)ccc1OCC(=O)NCc1ccccn1`, for which the result in assay [1], in assay [2], in assay [3] and in assay [4] was inactive.
In the case of `Cc1nc2ccccn2c1C(=O)N/N=C/c1ccccc1`, the result in assay [1], in assay [2], in assay [3] and in assay [4] was inactive.
Consider `Fc1ccc(/C=N/NC(=S)Nc2ccc(Cl)cc2)cc1F`, for which the outcome in assay [1], in assay [2], in assay [3] and in assay [4] was inactive.
Regarding `Cc1ccc(C(=O)Sc2cccccc2=O)cc1`, the activation in assay [1] was 230% (active). The results for the potentiation in assay [2] and in assay [3] were 37.5% (active) and 228% (active), respectively. In assay [4], the result was inactive.
On the same counts, the results for `Oc1c(N=NC(=S)Nc2ccccc2F)c2ccccc2n1Cc1ccccc1` are 143% (active), 49% (active), 183% (active) and “inactive”.
With `COc1ccc(-n2c(NCCN(C)C)nc3sc4c(c3c2=O)CCCCC4)cc1`, the result in assay [1], in assay [2], in assay [3] and in assay [4] was inactive.
With `COc1cc(/C=N/Nc2snc(SC)c2C#N)ccc1O`, the outcome in assay [1], in assay [2], in assay [3] and in assay [4] was inactive.
Regarding `COC(=O)C1=C(C)NC(C)=C(C(=O)OC)C1c1ccccc1[N+](=O)[O-]`, the result in assay [1], in assay [2], in assay [3] and in assay [4] was inactive.
In the case of `CCOC(=O)c1cccc(C(=O)Nc2nc3ccc(OC)cc3s2)n1`, the result in assay [1], in assay [2], in assay [3] and in assay [4] was inactive.
As for `O=C1CN(c2nc(-c3cccs3)nc3sc4c(c23)CCCC4)CCN1`, the activation in assay [1] is 259% (active). For the same compound, the potentiation in assay [2] is 415% (active); in assay [3], 492% (active). For the same compound, in assay [4], the result was inactive.
For the compound `O=C1CN(S(=O)(=O)c2ccccc2)CC(=O)N1CCc1ccccc1`, the result in assay [1], in assay [2], in assay [3] and in assay [4] was inactive.
As for `NC(=S)n1[nH]c(-c2ccc([N+](=O)[O-])cc2)c(N=Nc2cccc(Cl)c2)c1=O`, the activation in assay [1] was 150% (active). In addition, the values for the potentiation in assay [2] and in assay [3] were 34.5% (active) and 179% (active), respectively. Further, in assay [4], the outcome was inactive.
With `Cc1sc(NC(=O)CS(=O)(=O)c2ccccc2)c(C#N)c1C`, the outcome in assay [1], in assay [2], in assay [3] and in assay [4] was inactive.
For `O=C(c1ccco1)N1CCN=C1SCc1ccc(F)cc1`, the result in assay [1], in assay [2], in assay [3] and in assay [4] was inactive.
Turning to `COc1ccc(C(=O)On2c(-c3ccc(Br)cc3)nc3ccccc3c2=O)cc1`, the outcome in assay [1], in assay [2], in assay [3] and in assay [4] was inactive.
As for `Cc1ccc(NC(=O)CCS(=O)(=O)c2cccc3nonc23)c(Br)c1`, the outcome in assay [1], in assay [2], in assay [3] and in assay [4] was inactive.
With `O=C(NC(=S)N1CCN(Cc2ccc3c(c2)OCO3)CC1)c1ccc(Cl)cc1`, the activation in assay [1] was 260% (active). In addition, the potentiation in assay [2] was 86% (active); in assay [3], 298% (active). Besides, the outcome in assay [4] was inactive.
As to `O=C(Nc1ccc(N2CCCCC2)cc1)c1cccnc1Cl`, the result in assay [1], in assay [2], in assay [3] and in assay [4] was inactive.
In the case of `COc1ccc(CN(C)C(=O)c2cccc(NS(=O)(=O)c3ccccc3)c2)cc1F`, the result in assay [1], in assay [2], in assay [3] and in assay [4] was inactive.
As to `Cc1ccc(C(=O)NCCC(=O)NCc2cc(=O)n(C)c(=O)n2C)cc1`, the outcome in assay [1], in assay [2], in assay [3] and in assay [4] was inactive.
`CNCc1ccccc1Sc1cccc2ccccc12`: the result in assay [1], in assay [2], in assay [3] and in assay [4] was inactive.
In the case of `Cc1nn(C)c(C(=O)NC(=S)Nc2ccccc2Br)c1Cl`, the activation in assay [1] is 232% (active). For the same compound, the results for the potentiation in assay [2] and in assay [3] were 96% (active) and 254% (active), respectively. The result in assay [4] was inactive.
Turning to `O=C(CN1CCN(Cc2ccc(F)cc2Cl)C1=O)NCCc1ccccc1`, the result in assay [1], in assay [2], in assay [3] and in assay [4] was inactive.
Consider `Fc1ccc(NC(=S)N/N=C/c2ccc(F)c(F)c2)c(F)c1`, for which the outcome in assay [1], in assay [2], in assay [3] and in assay [4] was inactive.
Take `COCCNC(=O)C1CCN(S(=O)(=O)N2CCC3(CC2)OCCO3)CC1`: the outcome in assay [1], in assay [2], in assay [3] and in assay [4] was inactive.
For `COc1ccc(NC(=O)C(=O)NNC(=O)c2ccc(Cl)cc2Cl)cc1`, in assay [1], the activation was 412% (active). For the same compound, the potentiation in assay [2] was 200% (active); in assay [3], 492% (active). For the same compound, in assay [4], the outcome was inactive.
On to `C/C(N)=C(/C#N)C(=O)COc1ncnc2ccc(Br)cc12`, for which the result in assay [1], in assay [2], in assay [3] and in assay [4] was inactive.
